Screens from PubChem BioAssay.
SENP6 block: inhibitors of human SENP6 protease; inhibition, % at 10 µM; Recombinant SENP6 catalytic domain, aminoluciferin luminescence; 1.8% of 330,000 active; Q9GZR1;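 active = inhibition above about 50% at the single tested dose, limit read from the data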
SENP1 FRET inh: SENP1 (human) catalytic domain inhibition. Q9P0U3. recombinant SENP1 catalytic domain, CyPet-SUMO1-YPet FRET cleavage. inhibition, % at 10 µM. 0.21% of 360,000 active. AID 624204;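 active = inhibition at least 30% at 10 µM, raw YFP signal under a set limit, fluorescence ratio 0.5 to 1.5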
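Compound: 10 µM single point, 0.5% DMSO; Test system: hSENP1 catalytic domain, recombinant; Timing: 50 min reaction at room temperature; Technique: FRET, CFP and YFP emission; Control set: no-enzyme wells low, DMSO-plus-enzyme wells high control.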
SENP8 block-1: blocks the human protease SENP8. purified SENP8, Z-RLRGG-aminoluciferin cleavage, luminescence. 1.2% of 330,000 active. inhibition, % at 10 µM; in the data active = inhibition above about 50%
Target sequence (Q96LD8 whole entry, looked up): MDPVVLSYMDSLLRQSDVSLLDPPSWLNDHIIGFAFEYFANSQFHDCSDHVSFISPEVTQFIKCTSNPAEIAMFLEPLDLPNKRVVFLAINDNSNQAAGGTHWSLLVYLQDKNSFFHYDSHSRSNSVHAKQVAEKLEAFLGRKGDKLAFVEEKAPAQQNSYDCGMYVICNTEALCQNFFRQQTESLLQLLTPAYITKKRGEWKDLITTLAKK
SENP7 block: blocks the human protease SENP7; Q9BQF6; recombinant SENP7, Z-RLRGG-aminoluciferin luminescence, 40 min; inhibition, % at 5 µM; 1.5% of 330,000 active; AID 434973;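 active = inhibition above about 50% at the single test dose, limit read from the data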
Target sequence (Q9BQF6 706-1050 limits assumed): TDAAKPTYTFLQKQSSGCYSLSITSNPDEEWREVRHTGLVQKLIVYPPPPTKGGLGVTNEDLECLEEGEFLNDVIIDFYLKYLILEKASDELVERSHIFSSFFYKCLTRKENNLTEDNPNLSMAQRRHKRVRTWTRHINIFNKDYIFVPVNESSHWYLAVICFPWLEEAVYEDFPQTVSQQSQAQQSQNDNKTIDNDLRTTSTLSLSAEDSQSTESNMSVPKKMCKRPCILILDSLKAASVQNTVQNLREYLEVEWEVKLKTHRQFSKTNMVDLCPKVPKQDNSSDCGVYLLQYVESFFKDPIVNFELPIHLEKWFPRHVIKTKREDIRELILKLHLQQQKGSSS
Platelet DG rel: modulates dense granule release in human platelets; inhibition, %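 (compounds screened at 7.5 µM in platelet-rich plasma)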; AID 1663; human platelet-rich plasma, SFLLRN dense granule ATP release, luminescence; 0.22% of 300,000 active;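 active = mean replicate score, as percent of positive control, at or above 50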
SENP8 block-2: blocks human SENP8 cleavage of Nedd8 substrate; inhibition, % at 20 µM; recombinant SENP8, Nedd8 substrate fluorescence; 0.64% of 360,000 active; in the data active = inhibition mostly above about 40%, no sharp cut-off; inactive = mostly below about 27%
SENP8 conf: confirmation of human SENP8 protease inhibitors. inhibition, % at 25 µM. purified SENP8, Nedd8-AMC/pro-Nedd8 cleavage fluorescence, 30 min. 15% of 1,400 active. shares compounds with SENP8 block-2. AID 624319; in the data active = inhibition mostly above about 39%, no sharp cut-off; inactive = mostly below about 34%
Large screens that a line does not name were inactive (follow-up assays come after a bar, where shown). Most compounds without a hit are left out; they make up all but 2.6% or so of the library.

Cc1ccc([N+](=O)[O-])cc1N	none
Fc1cccc(Cl)c1C1SCc2nc3ccccc3n21 (stereo not given)	none (no result: SENP6 block, SENP8 block-1, SENP7 block, Platelet DG rel)
COC1OC(c2ccccc2)=C(c2cnc(N)nc2)c2ccc(F)cc21 (stereo not given)	none (no result: SENP6 block, SENP8 block-1, SENP7 block, Platelet DG rel)
CCC(=O)NC(=S)Nc1ccc(NC(=O)c2ccc([N+](=O)[O-])cc2Cl)cc1	SENP8 block-2 42.6 | SENP8 conf inactive
COc1ccc(N=Nc2ccc(O)c3ncccc23)cc1	none
CN(C)C1(CN=Cc2cc(Cl)cc([N+](=O)[O-])c2O)CCCCC1	SENP8 block-2 40 | SENP8 conf inactive
NC(=O)c1ccccc1OCC(=O)Nc1ccc2c(c1)CCC2	none (no result: Platelet DG rel)
CC(=O)c1cccc(NC(=O)N2CCCC2C(=O)Nc2cccc(C)c2)c1 (stereo not given)	SENP8 block-2 42 | SENP8 conf inactive
CC(=O)Nc1cccc(-c2ccnc3c2CC(C)(C(=O)Nc2cccnc2)O3)c1 (stereo not given)	none (no result: SENP6 block, SENP8 block-1, SENP7 block, Platelet DG rel)
COCCN1C(=O)CCC1(C)C(=O)Nc1ccc2ccccc2c1 (stereo not given)	none (no result: SENP6 block, SENP8 block-1, SENP7 block, Platelet DG rel)
N#C/C(=C\c1ccccc1)C(=O)Nc1ccccn1	none
COc1cc(C2(c3ccc(O)c(OC)c3)C(=O)Nc3c(C)cc(Br)cc32)ccc1O	SENP8 block-2 40 | SENP8 conf inactive
CC(=O)OCCNc1cc(SCc2ccco2)c2nonc2c1[N+](=O)[O-]	SENP8 block-2 76 (no result: SENP6 block, SENP8 block-1, SENP7 block) | SENP8 conf inactive
COc1ccc(CC(=O)N2CCN(C(=O)Cc3ccc(OC)cc3)CC2)cc1	none
Cc1cc(C)n2nc(SCC(=O)NC(=O)c3ccccc3)nc2n1	none (no result: Platelet DG rel)
O=C(O)c1cc(-c2ccc3c(c2)OCCO3)n[nH]1	none
O=C(NN=Cc1ccc(N2CCOCC2)s1)c1ccc([N+](=O)[O-])cc1	SENP8 block-2 43 (no result: Platelet DG rel) | SENP8 conf inactive
Nc1c(Br)cc(Br)c2c1[nH]c(=O)c1ccccc12	SENP8 block-2 73 (no result: SENP6 block, SENP8 block-1, SENP7 block, Platelet DG rel) | SENP8 conf inactive
Cc1nnc(SCCn2c(N3CC(C)CC(C)C3)nc3c2c(=O)[nH]c(=O)n3C)s1 (stereo not given)	none
CC(=O)/C(=N/Nc1ccc([N+](=O)[O-])cc1)N1CCCc2ccccc21	SENP8 block-2 47 | SENP8 conf inactive
O=C(c1ccc2nc[nH]c2c1)N1CCN(S(=O)(=O)c2cccc(Cl)c2)CC1	none (no result: SENP6 block, SENP8 block-1, SENP7 block, Platelet DG rel)
Cc1ccc(S(=O)(=O)N2C[C@H]3[C@H]4C(=O)N(c5ccccc5)C(=O)[C@H]4CC(=O)[C@H]3[C@@H]2c2ccccc2F)cc1	SENP8 block-2 50 (no result: SENP6 block, SENP8 block-1, SENP7 block, Platelet DG rel) | SENP8 conf inactive
CC1CCc2nc(NC(=O)Nc3ccc4c(c3)OCO4)sc2C1 (stereo not given)	SENP8 block-2 42.1 | SENP8 conf inactive
CC1CC(=O)Nc2ccc([N+](=O)[O-])cc2N1C (stereo not given)	none
C=CCC1CCCCC12NC(=O)N(c1ccccc1)N2 (stereo not given)	none
COC(=O)c1cc(COc2ccc3oc(C)c(C(=O)OC)c3c2)c(C)o1	none
Cc1ccc(S(=O)(=O)N2CCOCC2)cc1C(=O)OCC(=O)N1CCc2ccccc2C1	SENP8 block-2 51 (no result: SENP6 block, SENP8 block-1, SENP7 block) | SENP8 conf inactive
Cc1ccc(S(=O)(=O)NCC2CCCO2)cc1[N+](=O)[O-] (stereo not given)	SENP8 block-2 45 | SENP8 conf inactive
Cc1[nH][nH]c(=O)c1C(c1c(C)[nH][nH]c1=O)c1cn(Cc2ccccc2Cl)c2ccccc12	SENP8 block-2 79 (no result: SENP6 block, SENP8 block-1, SENP7 block) | SENP8 conf 73
Cc1cccc(Nc2nc(N3CCN(C)CC3)nc(N)c2[N+](=O)[O-])c1	SENP8 block-2 40 | SENP8 conf inactive
O=C(Nc1ccc(NC(=O)c2ccco2)nc1)c1cccc(F)c1	none
NS(=O)(=O)c1cccc(NC(=O)c2ccc(NS(=O)(=O)c3cccc([N+](=O)[O-])c3)cc2)c1	none (no result: Platelet DG rel)
CS(=O)(=O)N1CCN(c2ccccc2NC(=O)c2ccc(-c3ccc(Br)cc3)o2)CC1	none
N#C/C(=C\C1=C(N2CCOCC2)C(=C/c2cccc([N+](=O)[O-])c2)/CC1)C(=O)Nc1ccccc1F	SENP8 block-2 48 (no result: SENP6 block, SENP8 block-1, SENP7 block, Platelet DG rel) | SENP8 conf inactive
Oc1ccc(Br)cc1-c1cc(-c2ccc(Cl)cc2)n[nH]1	none
N#CCc1ccc(NC(=O)c2ccc(CN3CCc4ccccc4C3)cc2)cc1	SENP8 block-2 59 | SENP8 conf inactive
O=C(CN1CCN(C(=O)CCC(=O)N2CCC(c3ccccc3)=N2)CC1)Nc1ccc(F)cc1	none (no result: Platelet DG rel)
COc1ccc(C2CC(=O)c3c(O)cc(O)cc3O2)cc1O (stereo not given)	SENP8 block-2 41.0 (no result: SENP6 block, SENP8 block-1, SENP7 block, Platelet DG rel) | SENP8 conf inactive
CCS(=O)(=O)N1CCC(C(=O)N2CCc3ccccc3C2)CC1	SENP8 block-2 44 | SENP8 conf 77
Cc1c(C(=S)Nc2ccccc2)cnn1-c1ccc([N+](=O)[O-])cc1	SENP8 block-2 40 | SENP8 conf inactive
O=C(CN1CCc2ccccc2C1)N1CCN(S(=O)(=O)c2ccccc2)CC1	SENP8 block-2 46 | SENP8 conf inactive
COc1ccc2nc(SCC(N)=O)[nH]c2c1	none
O=C(COc1cccnc1[N+](=O)[O-])Nc1cc(S(=O)(=O)N2CCCCC2)ccc1Cl	none
COc1ccccc1C(C)Nc1ccc(S(=O)(=O)N2CCN(C)CC2)cc1[N+](=O)[O-] (stereo not given)	SENP8 block-2 39 (no result: Platelet DG rel) | SENP8 conf inactive
CN1CC=C2C(C#N)=C(N)C(C#N)(C#N)C(c3cccc(Cl)c3Cl)C2C1 (stereo not given)	none
CC(=O)OCCCNc1cc(Sc2nc3ccccc3s2)c2nonc2c1[N+](=O)[O-]	SENP6 block 84, SENP8 block-1 92, SENP7 block 81, SENP8 block-2 60 | SENP8 conf inactive
CCOc1ccc(N2C(=O)CC(n3nc(C)cc3C)C2=O)cc1 (stereo not given)	SENP8 block-2 45 | SENP8 conf inactive
O=C(NCc1ccc2c(c1)OCO2)c1ccc(CN2CCc3ccccc3C2)cc1	SENP8 block-2 42 | SENP8 conf inactive
c1coc(-c2nnc(-c3ccco3)nn2)c1	SENP6 block 73, SENP8 block-1 55, SENP8 block-2 87 | SENP8 conf 70
CCCC1C(C#N)=C(N)Oc2n[nH]c(C(C)(C)C)c21 (stereo not given)	none
CCCOc1ccc(CCC(=O)N/N=C/c2ccco2)cc1	SENP8 block-2 44.1 | SENP8 conf inactive
COc1ccc(/C=C2/SC(=O)N(CCNC(=O)C3CC(=O)N(Cc4ccccc4)C3)C2=O)cc1 (stereo not given)	none (no result: SENP6 block, SENP8 block-1, SENP7 block, Platelet DG rel)
CCn1cc(/C=C/C(=O)Nc2ccn(Cc3c(F)c(F)cc(F)c3F)n2)cn1	SENP8 block-2 29 | SENP8 conf 66
c1coc(-c2nnc(-c3cccs3)o2)c1	none
CC1=NN(c2ccc(C(F)(F)F)cn2)C(=O)C1	SENP8 block-2 75 | SENP8 conf 58
COc1ccc(NC(=O)c2cc(S(=O)(=O)N3CCOCC3)cn2C)cc1Cl	none
C/C(=N\NC(=O)c1ccccn1)c1ccc(Cl)cc1	SENP8 block-2 55.3 | SENP8 conf inactive
